CYP2C19 activ: activators of human cytochrome P450 2C19. P33261. recombinant CYP2C19, luciferin-H EGE luminescence; active compounds read high; 0 = fully inhibited enzyme, 1 = untreated enzyme. activation factor at 5 µM. 96,000 tested, under 10 active. AID 1025;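 active means activation factor of at least 2 at 5 µM in the primary screen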
CYP2C19 inh: inhibitors of human CYP2C19 | P33261 | CYP2C19 Supersomes, luciferin-H EGE luminescence, 30 min | inhibition, % at 5 µM | 21% of 96,000 active | AID 778;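 active means CYP2C19 inhibition above a set limit at 5 µM in the primary screen, cut at about 50% in these data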
Cav3 T inh: inhibitors of human Cav3.2 T-type calcium channel; B-score at 10 µM; Cav3.2-expressing cells, Fluo-4 calcium fluorescence FDSS; active compounds read low; 4% of 100,000 active;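 active means single-dose well whose peak fluorescence ratio is a statistical outlier from its plate by either plate-standardised score or position-corrected B-score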
CYP2C9 inh: blocks human cytochrome P450 2C9 | P11712 | CYP2C9 Supersomes, luciferin-H conversion, luminescence | inhibition, % at 5 µM | 20% of 96,000 active | AID 777;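 active means blocking of liver enzyme CYP2C9 beyond about 50% at 5 µM, limit read from the data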
HIV Rev-RRE inh: HIV Rev-RRE protein-RNA interaction inhibition. P05866. Rev peptide-RRE RNA binding, FRET. inhibition, % at 8 µM. 0.79% of 97,000 active. AID 704;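 active means inhibition above the screen-wide mean plus 3 SD, cut at about 35% in these data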
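Assay system: Labelled RRE RNA duplex and labelled Rev peptide | Times: 5 min preincubation and 15 min binding, 25 °C | Detection: FRET, ex 480 nm, em 540 and 671 nm | Evaluation: % inhibition of FRET ratio versus controls | Benchmarks: DMSO wells as 0% and neomycin B wells as 100% inhibition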
CYP2C9 activ: increases human cytochrome P450 2C9 activity; recombinant CYP2C9, luciferin-H conversion, luminescence; active compounds read high; factor 1 = untreated enzyme, 0 = blocked; activation factor at 5 µM; P11712; AID 1024; 1.4% of 96,000 active;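 active means activation factor of 2 or more for CYP2C9 at a 5 µM dose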
Each line names hits and unclear results; the compound was inactive in the other large screens. Only some compounds are listed: those with a hit (about 27% of all), similar ones and a draw of the others.

Cc1[nH]c2c(Br)cccc2c1[C@H]1[C@@H](CC#N)C1(C)C	CYP2C9 inh 55
O=S(=O)(c1ccc(Cl)c(Cl)c1)c1snnc1-c1ccccc1	CYP2C19 inh 98.7, CYP2C9 inh 90.2
C1=CC2c3ccccc3NC(c3ccncc3)C2C1 (stereo unspecified)	CYP2C19 inh 82, CYP2C9 inh 73
CCOC(=O)C1C(=O)C=C(C)C(C(=O)OCC)C1c1ccc(OC)cc1 (stereo unspecified)	CYP2C19 inh 73
Cc1ccc(C(N)=S)c(C)c1	none (no result: CYP2C19 activ, CYP2C19 inh, CYP2C9 inh, CYP2C9 activ)
CCOc1ccccc1OCCCCCc1c(C)n[nH]c1C	CYP2C19 inh 77, Cav3 T inh -3.6
CCCCNC(=S)NNC(=O)c1cccnc1	none (no result: CYP2C19 activ, CYP2C19 inh, CYP2C9 inh, CYP2C9 activ)
CC(C)C(=O)NC(c1ccc([N+](=O)[O-])cc1)c1c(O)ccc2ccccc12 (stereo unspecified)	none
COC(=O)c1[nH]c2ccc(C)cc2c1NC(=O)CCN1CCN(Cc2ccc3c(c2)OCO3)CC1	none
CCOc1ccc2nc(NC(=O)CSc3nc4c(c(=O)n(C)c(=O)n4C)n3C(C)C)sc2c1	none (no result: Cav3 T inh, HIV Rev-RRE inh)
Cc1onc(-c2c(Cl)cccc2Cl)c1C(=O)n1nnc2ccccc21	none
CCCC(=O)N1CCCC(c2nc(-c3cccs3)no2)C1 (stereo unspecified)	none
Nc1c(Br)cc(Br)c(N2CCCC2=O)c1Br	CYP2C19 inh 54, CYP2C9 activ 4.3 (no result: HIV Rev-RRE inh)
O=[N+]([O-])c1ccc(N2CCN(S(=O)(=O)Cc3ccccc3)CC2)cc1N1CCOCC1	CYP2C19 inh 56, CYP2C9 inh 53
CCOC(=O)N1CCC(NC(=O)CSCc2cnn(-c3ccccc3)c2-n2cccc2)CC1	CYP2C19 inh 57, CYP2C9 inh 51
CC(C)c1nc2cc3ccccc3cc2[nH]1	none
O=C(CCCC(=O)N(CC(=O)NC1CCCCC1)Cc1ccc2c(c1)OCO2)Nc1ccccn1	CYP2C19 inh 65, CYP2C9 inh 64
CC(=O)n1cc([C@H]2C=C(C(N)=O)O[C@@H](OCc3ccc(CO)cc3)C2)c2ccccc21	none (no result: CYP2C19 activ, CYP2C19 inh, CYP2C9 inh, HIV Rev-RRE inh, CYP2C9 activ)
CCC(C)(C)n1nnnc1C(c1cc2ccc(OC)cc2[nH]c1=O)N1CCc2ccccc2C1 (stereo unspecified)	CYP2C9 inh 72.9
COc1ccccc1C(c1nnnn1C(C)(C)C)N1CCN(C(=O)c2ccco2)CC1 (stereo unspecified)	none
Nc1c(-c2ccccc2)nc(Cl)nc1-c1ccccc1	none
COCCOC(=O)C1=C(C)NC(=O)NC1C1CC=CCC1 (stereo unspecified)	CYP2C19 inh 96
CC(C)(C)OC(=O)N1CCC[C@H]1c1nnc(SCc2ccccc2F)o1	CYP2C19 inh 60.6, CYP2C9 inh 59.6
O=C(NC1CC1)C1=C[C@@H](c2c[nH]c3ccccc23)C[C@@H](OCCCCO)O1	none (no result: CYP2C19 activ, CYP2C19 inh, CYP2C9 inh, HIV Rev-RRE inh, CYP2C9 activ)
Cc1ccc(Cn2c(CCNc3nc(-c4ccc(Cl)c([N+](=O)[O-])c4)cs3)nc3cc(C(=O)NCCCO)ccc32)cc1	none (no result: CYP2C19 activ, CYP2C19 inh, CYP2C9 inh, HIV Rev-RRE inh, CYP2C9 activ)
Cc1ccc(N2CCN(C(=O)CNS(=O)(=O)c3ccc(Br)s3)CC2C)cc1 (stereo unspecified)	CYP2C19 inh 52.5 (no result: Cav3 T inh)
COc1cc2c(cc1OC)C(c1ccccc1)N(C(=O)c1ccco1)CC2 (stereo unspecified)	CYP2C19 inh 94, CYP2C9 inh 82 (no result: HIV Rev-RRE inh)
CCOC(=O)c1cnc2c(-c3ccccc3)cnn2c1N	CYP2C19 inh 63, CYP2C9 inh 57
CCOC(=O)C1=C(CN2CCN(c3ccc(F)cc3)CC2)NC(=O)NC1c1cccs1 (stereo unspecified)	CYP2C19 inh 88, CYP2C9 inh 91
O=C(Nc1ccc2oc(=O)ccc2c1)c1cccnc1Cl	none (no result: CYP2C19 activ, CYP2C19 inh, CYP2C9 inh, CYP2C9 activ)
COc1ccc(CC(=O)OCN2C(=O)c3ccccc3C2=O)cc1	none
Cc1nc(SCC(=O)N2CCCc3ccccc32)c2oc3ccccc3c2n1	none
CN1/C(=C\C(=O)COc2ccc3c(c2)OCO3)C(C)(C)c2ccccc21	CYP2C9 inh 86.6 (no result: Cav3 T inh)
Cc1ccccc1NC(=O)C(C)O/N=C/c1cccc([N+](=O)[O-])c1 (stereo unspecified)	CYP2C19 inh 95, CYP2C9 inh 93
Nc1nc(SCc2nc3scc(-c4ccccc4)c3c(=O)[nH]2)n[nH]1	CYP2C9 inh 50.0
O=C(Oc1c(CN2CCOCC2)cc(Cl)c2cccnc12)c1ccc(F)cc1	CYP2C9 inh 62.3
Cc1ccc(S(=O)(=O)Cc2ccc(C(=O)NCc3cccs3)o2)cc1	CYP2C9 inh 72
COc1cccc(C(=O)NC(=S)Nc2ccc3c4c(cccc24)CC3)c1	CYP2C9 activ 2
Cc1cc(C)nc(SCc2nnc(SCC(=O)Nc3ccccc3C)n2Cc2ccco2)n1	CYP2C19 inh 62, CYP2C9 inh 70
CCS(=O)(=O)c1ccc2oc(SCC(=O)NC(C)C3CC4CCC3C4)nc2c1 (stereo unspecified)	none
CCCCOC(=O)CN1C(=O)c2ccc(C(=O)OCCCC)cc2C1=O	CYP2C19 inh 88, CYP2C9 inh 70
N#CCCN1CCN(S(=O)(=O)c2ccc(S(=O)(=O)N3CCCCCC3)cc2)CC1	none (no result: HIV Rev-RRE inh)
O=C(C1CC(c2ccccc2O)=NO1)N1CCCCC1 (stereo unspecified)	CYP2C19 inh 70.3
COC(=O)Cn1cc(C(=O)C2CC2)c2ccccc21	none
CC1(C)N=C(SCC(=O)Nc2ccc(Cl)cc2Cl)C(c2ccccc2)=N1	CYP2C19 inh 55, Cav3 T inh -5.7, CYP2C9 inh 62
CC1=C(C(=O)Nc2ccccc2)C(c2ccc(C)o2)n2c(s/c(=C/c3ccccc3)c2=O)=N1 (stereo unspecified)	CYP2C19 inh 72, CYP2C9 inh 87
CN(C)CCCC1(O)c2ccccc2C=Cc2ccccc21	none (no result: CYP2C19 activ, CYP2C19 inh, CYP2C9 inh, CYP2C9 activ)
CCN(CC)C(=O)/C(=C\c1ccc2c(c1)OCO2)NC(=O)c1ccc(Br)cc1	none (no result: Cav3 T inh)
CC(C)C(=O)NCCc1nc2ccccc2n1C	none
O=C(CSc1nncs1)N1c2ccccc2Sc2ccccc21	CYP2C19 inh 62 (no result: HIV Rev-RRE inh)
C=CCN1C(=O)/C(=C2/Sc3ccccc3N2C)SC1=Nc1ccccc1C	CYP2C9 inh 55.5
COc1ccccc1NC(=S)NNC(=O)c1ccc(Cl)cc1Cl	none (no result: CYP2C19 activ, CYP2C19 inh, CYP2C9 inh, CYP2C9 activ)
Cc1cc(C)n(-c2nc3nonc3nc2Nc2cccc(C)c2C)n1	none
CCCOc1ccccc1C1C(C(=O)OC)=CN(C(C)C)C=C1C(=O)OC	CYP2C19 inh 89, CYP2C9 inh 87 (no result: Cav3 T inh)
N#Cc1c(/N=C/C=C/c2ccccc2)sc2c1CCCC2	none
O=C1OCC(CO)(CO)N=C1NNc1cc(Cl)ccc1Cl	CYP2C19 inh 77, CYP2C9 inh 56
c1ccc(Cn2c(-c3cncs3)nc3ccccc32)cc1	CYP2C19 inh 73, CYP2C9 inh 94
COC(=O)c1ccc(C(C(=O)NC2CCCCC2)N(C(=O)Cc2cccs2)C2CC2)cc1 (stereo unspecified)	none
COc1ccccc1CNC(=O)c1cc2c(s1)CS(=O)(=O)C2	none (no result: Cav3 T inh, HIV Rev-RRE inh)
Cc1cc(C(=O)OCC(=O)Nc2ncc(C(F)(F)F)cc2Cl)c(C)o1	none (no result: Cav3 T inh)
Cc1[nH]c2ccccc2c1C(=O)CSc1nc2ccccc2[nH]1	none
O=C(NCCc1ccccc1)NC1CCCCC1	CYP2C19 inh 59
CN(C)c1ccc(C2C3C(=O)N(c4ccc(C(=O)O)cc4)C(=O)C3ON2c2ccccc2)cc1 (stereo unspecified)	none
CCN(CC)C(=S)Sc1c(-c2ccccc2)c2cc(Cl)ccc2[nH]c1=O	none
CCn1c(=O)c(C2=NS(=O)(=O)c3ccccc3N2)c(O)c2ccccc21	CYP2C9 inh 61 (no result: Cav3 T inh, HIV Rev-RRE inh)
Cc1ccc(OCC(O)CNC(=O)c2ccccc2C(=O)O)cc1 (stereo unspecified)	none

Source: PubChem (several laboratories)
